A selection: hits, their analogues and other compounds. The true share with any hit is near 2.4%.
HTR5A ag ctr: activates human HTR5A in OPRM1-OPRD1 agonist counter-screen; P47898; HTR5A agonist assay, luminescence, cell-based; activation, % at 9.3 µM; 0.61% of 340,000 active; AID 504692; in the data active = activation mostly above about 9.5%, no sharp cut-off; inactive = mostly below about 7.6%
Target sequence (P47898 whole entry, looked up): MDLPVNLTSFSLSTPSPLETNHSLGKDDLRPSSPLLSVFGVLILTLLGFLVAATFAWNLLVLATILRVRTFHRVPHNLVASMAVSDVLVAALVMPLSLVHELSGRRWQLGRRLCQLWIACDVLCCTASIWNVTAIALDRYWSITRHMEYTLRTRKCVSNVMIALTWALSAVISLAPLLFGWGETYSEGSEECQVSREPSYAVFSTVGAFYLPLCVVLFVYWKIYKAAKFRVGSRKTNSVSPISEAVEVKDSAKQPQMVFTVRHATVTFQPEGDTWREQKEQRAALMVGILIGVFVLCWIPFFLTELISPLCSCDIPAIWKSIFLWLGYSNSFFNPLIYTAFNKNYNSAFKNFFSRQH
MOR-DOR ag: OPRM1-OPRD1 heterodimerization agonism; P35372+P41143; cells, luminescence; activation, % at 9.3 µM; 0.3% of 340,000 active; AID 504326
OPRM1-OPRD1 inv: mu-delta opioid heterodimer inverse agonism. P35372+P41143. cell-based MOR-DOR heterodimer luminescence. inhibition, % at 9.3 µM. 0.21% of 340,000 active; in the data active = inhibition above about 22%, passing the limit was not always enough
MC4R barr agon: agonists of human melanocortin 4 receptor (MC4R) beta-arrestin. U2OS MC4R beta-arrestin complementation, luminescence; percent of melanotan II response, DMSO zero. activation, % at 8.9 µM. 0.98% of 360,000 active. AID 540308;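 active = activation above a per-plate cutoff, the mean activation of sample wells on that plate plus 3 SD, cut at about 8% in these data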
Target sequence (P32245 whole entry, looked up): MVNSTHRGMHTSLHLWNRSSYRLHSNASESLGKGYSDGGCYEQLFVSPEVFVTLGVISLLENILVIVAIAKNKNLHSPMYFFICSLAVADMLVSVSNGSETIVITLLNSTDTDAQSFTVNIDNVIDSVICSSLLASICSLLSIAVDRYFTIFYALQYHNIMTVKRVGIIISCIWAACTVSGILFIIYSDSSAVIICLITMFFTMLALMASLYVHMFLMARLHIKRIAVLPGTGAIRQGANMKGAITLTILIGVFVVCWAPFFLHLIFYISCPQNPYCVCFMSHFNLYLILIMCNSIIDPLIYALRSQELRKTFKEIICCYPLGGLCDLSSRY
HTR5A inv ag: HTR5A inverse agonism, opioid heterodimer counter-screen; HTR5A cell line, luminescence; inhibition, % at 9.3 µM; 0.083% of 340,000 active; AID 504634; in the data active = inhibition mostly above about 23%, no sharp cut-off; inactive = mostly below about 18%
MC4R antagonist: human MC4R antagonism in cAMP assay. inhibition, % at 6.5 µM. 0.48% of 360,000 active. MC4R-expressing cells, MTII-stimulated cAMP, LANCE TR-FRET. AID 540295. P32245;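 active = inhibition above its plate's cutoff, the mean of tested wells on that plate plus 3 SD, cut at about 29% in these data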
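system = U2OS cells with stable human MC4R expression | also added = Melanotan II challenge after compound preincubation | dosing = one concentration, 6.5 µM nominal | incubation = compound 30 min, challenge 1 h, detection 1 h | measured by = TR-FRET with Eu-cAMP and labeled anti-cAMP, 671 nm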
MOR-DOR ag conf: confirmation of human OPRM1-OPRD1 heterodimerization agonists | shares compounds with MOR-DOR ag | 45% of 830 active | activation, % at 9.3 µM | cells, MOR-DOR heterodimerization, luminescence complementation | AID 504904
HTR5A ag ctr2: HTR5A agonism, opioid heterodimer counter-screen | AID 504905 | 8% of 830 active | activation, % at 9.3 µM | shares compounds with MOR-DOR ag | HTR5A agonist counterscreen, cell luminescence; in the data active = activation above about 17%
OPRM1-D1 inv cf: confirmation of human OPRM1-OPRD1 heterodimerization inverse agonists. shares compounds with OPRM1-OPRD1 inv. cells expressing OPRM1/OPRD1 heterodimer, luminescence. inhibition, % at 9.3 µM. 20% of 580 active. AID 504900; in the data active = inhibition above about 32%
HTR5A inv count: inverse agonist of human HTR5A in OPRM1-OPRD1 counter-screen. shares compounds with OPRM1-OPRD1 inv. HTR5A-expressing cells, luminescence, inverse agonism. inhibition, % at 9.3 µM. 580 tested, under 10 active; call rule not given here
cAMP nonselect: counter-screen for MC4R antagonists: nonselective cAMP signaling inhibitors; shares compounds with MC4R antagonist; parental U2OS, forskolin cAMP, LANCE TR-FRET; inhibition, % at 6.5 µM; 26% of 1,600 active; AID 602193;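 active = mean inhibition over triplicates above the low-control well mean plus 3 SD, set per campaign, cut at about 13% in these data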;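 also: signal is single emission at 671 nm which falls as cellular cAMP rises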
MC4R cAMP antag: human MC4R cAMP antagonism confirmation. MC4R-expressing cells, MTII-stimulated cAMP, TR-FRET. inhibition, % at 6.5 µM. 27% of 1,600 active. AID 602195. shares compounds with MC4R antagonist; in the data active = inhibition above about 29%
MC4R barr conf: human MC4R beta-arrestin agonism confirmation | activation, % at 8.9 µM | shares compounds with MC4R barr agon | 31% of 2,400 active | U2OS MC4R beta-arrestin recruitment, luminescence; scaled DMSO 0%, Melanotan II 100%;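 active = mean activation across replicates above the hit cutoff set in the earlier primary screen, cut at about 8% in these data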
MOR-DOR barr ag: OPRM1-OPRD1 heterodimer agonism counter-screen | shares compounds with MC4R barr agon | U2OS PathHunter beta-arrestin, beta-gal luminescence; percent of deltorphin B response, DMSO zero | 5.8% of 2,400 active | AID 602194 | activation, % at 9.2 µM;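 active = mean activation across replicates exceeds the hit threshold derived in the earlier primary screen, cut at about 18% in these data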
Numbers stand for hits; n = inactive; x = not tested or not shown; ! = not active in a repeat. Rule as the data show it, unless noted: active = activation above about 18%; inactive = the rest.

SMILES	HTR5A ag ctr	MOR-DOR ag	OPRM1-OPRD1 inv	MC4R barr agon	HTR5A inv ag	MC4R antagonist	OPRM1-D1 inv cf	HTR5A inv count	others
COc1ccc(C(=O)OCC(=O)N2CCc3ccccc32)cc1S(=O)(=O)N1CCOCC1	n	n	n	n	n	n	x	x
CC(C)(C)C(=O)NCCc1nc2ccccc2n1CC(=O)c1ccccc1	n	n	n	n	n	n	x	x
COC(=O)c1cn(-c2ccc(Cl)cc2)c(=O)c2ccccc12	n	n	n	n	n	n	x	x
COc1ccccc1/C=C1\SC(=S)N(CCC(=O)Nc2nnc(C)s2)C1=O	n	n	n	n	n	n	x	x
COc1cc(NC(=O)c2ccco2)c(OC)cc1NC(=O)c1cc(OC)c(OC)c(OC)c1	n	n	n	n	n	n	x	x
S=C1NCCc2ccccc2C1c1ccccc1Cl (stereo not drawn)	n	n	44	n	n	n	n	n
CCN1C(=O)[C@H]2[C@@H](c3ccc(C)cc3)N[C@]3(CCCN(Cc4cccn4C)C3=O)[C@H]2C1=O	x	x	x	n	x	n	x	x
Cc1ccc2c(c1)C(=O)C(=O)N2CCOc1ccccc1	n	n	38	n	n	n	n	n
O=C(Nc1ccc(Cl)cc1)N(CCCN1CCOCC1)Cc1cccs1	n	n	n	n	n	n	x	x
CC1=CC(=O)C(C(C)C)=C/C1=N/OS(=O)(=O)c1ccccc1	30	205	n	31	n	71	x	x	MOR-DOR ag conf=83;HTR5A ag ctr2=29;cAMP nonselect=36;MC4R cAMP antag=91
Cn1cccc1C(C#N)c1cccc(F)c1C#N (stereo not drawn)	n	n	37	n	n	n	n	n
COc1ccc(-n2cccc2/C=C2\C(=N)N3N=C(c4ccco4)SC3=NC2=O)cc1	n	n	n	n	n	n	x	x
O=c1c2ccccc2oc2ccccc12	x	x	x	n	x	n	x	x
CCN(CC)c1ccc(/C=N/NC(=O)Nc2ccccc2)cc1	n	n	n	n	n	n	x	x
C(=N\NC1=Nc2cccc3cccc1c23)/c1ccccn1	n	n	n	n	n	n	x	x
COc1cccc(N2CCN(c3ncnc4c3[nH]c3ccc(F)cc34)CC2C)c1 (stereo not drawn)	15	43	n	22	n	40	x	x	MOR-DOR ag conf=n;HTR5A ag ctr2=n;cAMP nonselect=26;MC4R cAMP antag=51
COc1ccc(NC(=O)CN(C)C2CCCCC2)c([N+](=O)[O-])c1	n	n	n	n	n	n	x	x
COc1cc(OC)cc(C(=O)Nc2ccc(NC(=O)c3ccco3)c(Cl)c2)c1	n	n	n	n	n	n	x	x
COc1ccc(C(=O)NC(=S)Nc2ccc(S(=O)(=O)Nc3cc(OC)ncn3)cc2)cc1	n	n	n	n	n	n	x	x
O=C1Nc2ccc(Cl)cc2C12Nc1ccccc1-c1nnc(SCc3ccccc3F)nc1O2 (stereo not drawn)	n	n	50	n	n	n	n	n
CC(C)C(=O)Nc1nnc(NC(=S)Nc2ccccc2)s1	n	n	36	n	n	n	34	n
Cc1cc(C(=O)NNC(=S)NC(C)c2ccccc2)c2ccccc2n1 (stereo not drawn)	n	n	34	n	n	n	n	n
CN1C(=O)/C(=C2/C=Cc3ccccc3N2CCCS(=O)(=O)O)SC1=S	n	n	32	n	n	n	n	n
CCn1cc(S(=O)(=O)Nc2cccnc2)cn1	n	n	37	n	n	n	41	n
CCCOc1ccc(C(=O)Nc2ccc3c(c2)OCCO3)cc1	n	n	n	n	n	n	x	x
SMILES	HTR5A ag ctr	MOR-DOR ag	OPRM1-OPRD1 inv	MC4R barr agon	HTR5A inv ag	MC4R antagonist	OPRM1-D1 inv cf	HTR5A inv count	others
CC(NC(=O)COc1ccccc1)C(=O)OCC(=O)c1cc2ccccc2o1 (stereo not drawn)	n	n	71	n	n	n	n	n
COc1cccc(CN(Cc2ccco2)S(=O)(=O)c2ccc(S(=O)(=O)NCc3ccccc3)cc2)c1OC	n	n	n	n	n	n	x	x
O=C(Cc1ccc(F)cc1)OCC(=O)c1cc2ccccc2o1	n	n	48	n	n	n	n	n
Cc1ccc(Nc2nc(N/N=C/c3c[nH]c4ccccc34)nc(N3CCOCC3)n2)cc1	n	19	n	n	n	31	x	x	MOR-DOR ag conf=n;HTR5A ag ctr2=n;cAMP nonselect=n;MC4R cAMP antag=n
CN1CCN(Cc2nc3ccccc3c(=O)n2Cc2nc(-c3ccc4ccccc4c3)cs2)CC1	9.0	20!	n	9.7!	n	n	x	x	MOR-DOR ag conf=49;HTR5A ag ctr2=n;MC4R barr conf=13;MOR-DOR barr ag=n
O=C1Nc2ccc(F)cc2C12Nc1ccccc1-c1nnc(SCc3ccccc3F)nc1O2 (stereo not drawn)	n	n	69	n	n	n	72	n
CN(C)S(=O)(=O)c1ccc(-c2csc(N/N=C/c3ccc(O)cc3)n2)cc1	n	38	n	9.8	n	32	x	x	MOR-DOR ag conf=157;HTR5A ag ctr2=n;cAMP nonselect=n;MC4R cAMP antag=29
ON1C2CCCCC2N(O)C1c1ccccc1C(F)(F)F (stereo not drawn)	n	n	44	n	n	n	n	n
CC/C(C)=N\N=C\c1c(O)n(CC)c2cc(C3=NNC(=O)CC3)ccc12	n	n	31	n	n	n	50	n
COc1ccc(CC(N)c2csc(NC(=O)Nc3ccc(F)cc3)n2)cc1 (stereo not drawn)	x	x	x	n	x	n	x	x
Cc1cccc(OCCN2C(=O)C(=O)c3cc(C)ccc32)c1	n	n	30	n	n	n	n	n
O=C(CN1C(=O)NC2(CCCC2)C1=O)N1CCN(S(=O)(=O)c2ccccc2F)CC1	n	n	n	n	n	n	x	x
Cc1ccc(NC(=O)c2ncn(CCCNCC3CCCO3)n2)cc1C (stereo not drawn)	n	n	n	n	n	n	x	x
Cc1cccc(OC(=O)c2cccnc2)c1	n	n	n	n	n	n	x	x

Assay outcomes (PubChem BioAssay)
